Measured values pooled from the literature.
Each line is one published result; the experiments were not run side by side.
FGFR1: Fibroblast growth factor receptor 1 (FGFR1, Homo sapiens, UniProt P11362)
FGFR1 V561M: Fibroblast growth factor receptor 1 (FGFR1, Homo sapiens, UniProt P11362, V561M)

| SMILES | target | test | conditions | endpoint | value |
| --- | --- | --- | --- | --- | --- |
| Cc1ccc(C(=O)NCc2ccsc2)cc1C#Cc1cn(C(C)C)c2ncnc(N)c12 | FGFR1 | enzyme activity, inhibitor | 1 µM | activity vs control | 33% |
| COc1cc2nccc(Oc3ccc(NC(=O)c4c5n(n(-c6ccc(F)cc6)c4=O)CCCC5)cc3)c2cc1OC | FGFR1 | enzyme activity, inhibitor | 0.1 µM | inhibition | -7% |
| C=CC(=O)Nc1cc(Nc2nccc(Nc3cc(Cl)c(F)cc3C(C)(C)O)n2)c(OC)cc1N1CC[C@@H](N(C)C)C1 | FGFR1 V561M | enzyme activity, inhibitor | 1 µM | inhibition | 1% |
| Nc1ncnc2occ(-c3ccc(NC(=O)Nc4cc(C(F)(F)F)ccc4F)cc3)c12 | FGFR1 | cell-free assay | 20 µM | remaining signal | 0.15% |
| COc1ccc(/C=C/C(=O)c2ccc(NC3=C(Cl)C(=O)c4ccccc4C3=O)cc2)cc1O | FGFR1 | enzyme activity, inhibitor, ADP detection | 1 µM | inhibition | > 70% |
| Cc1cc(C)c(-n2ccn3nc(-c4cccnc4)cc23)cc1NC(=O)c1cc(C#N)cc(S(F)(F)(F)(F)F)c1 | FGFR1 | cell-free assay, competition with immobilised ligand | 0.1 µM | remaining binding | 85.5% |
| C=CC(=O)Nc1cccc(-n2nc3c(=O)[nH]nc(N)c3c2-c2oc3ccc(C)cc3c2C)c1 | FGFR1 | enzyme activity, inhibitor, ELISA | 10 nM | inhibition | 10.6% |
| Cc1cc(NC(=O)c2cccc3cc(-c4cccc5[nH]nc(N)c45)ccc23)ccc1F | FGFR1 V561M | enzyme activity, inhibitor | 0.1 µM | activity vs control | 92% |
| CN(c1ccnc(CNc2nc(Nc3ccc4c(c3)CC(=O)N4)ncc2C(F)(F)F)n1)S(C)(=O)=O | FGFR1 | cell-free assay, competition with immobilised ligand | 1 µM | remaining binding | 82% |
| Oc1ccc(-c2nc(-c3ccncc3)c(-c3ccc(F)cc3)[nH]2)cc1 | FGFR1 | cell-free assay | 0.5 µM | remaining signal | 86.8% |
| CNCc1ccccc1-c1csc([C@H](C)Nc2nc(C)nc3cc(OC)c(OC)cc23)c1 | FGFR1 | cell-free assay, competition with immobilised ligand | 1 µM | remaining binding | 100% |
| CCN(CC)CCNC(=O)c1c(C)[nH]c(/C=C2\C(=O)Nc3ccc(F)cc32)c1C | FGFR1 | cell-free assay | 0.5 µM | remaining signal | 66.1% |
| O=S(=O)(NC1CCC(c2cc(F)ccc2F)(S(=O)(=O)c2ccc(Cl)cc2)CC1)C(F)(F)F (stereo not drawn) | FGFR1 | cell-free assay, competition with immobilised ligand | 1 µM | remaining binding | 100% |
| CC/C(=N\NC(=O)NCc1cccc(O)c1)c1ccc(O)c(C)c1O | FGFR1 | enzyme activity, inhibitor | 0.1 µM | inhibition | 6.1% |
| O=C1NC(=O)c2cc(Nc3ccc(F)cc3)c(Nc3ccc(F)cc3)cc21 | FGFR1 | cell-free assay | 0.5 µM | remaining signal | 92.1% |
| CNc1cccc2cc(C(=O)Nc3ccc(C(=O)O)cc3)c(=O)[nH]c12 | FGFR1 | enzyme activity, inhibitor | 10 µM | inhibition | 9.9% |
| CS(=O)(=O)c1cc(C2(NC(=O)c3cncc4c3cnn4-c3ccc(F)cc3)CC2)ccn1 | FGFR1 | cell-free assay, competition with immobilised ligand | 1 µM | remaining binding | 95% |
| CNC(=O)c1cc(Oc2ccc(NC(=O)Nc3ccc(Cl)c(C(F)(F)F)c3)cc2)ccn1 | FGFR1 V561M | cell-free assay | 0.3 µM | inhibition | 26% |
| CCC(=N\O)/C(C)=C/c1ccc(F)cc1 | FGFR1 | cell-free assay, competition with immobilised ligand | 1 µM | remaining binding | 100% |
| Cc1ccc(NC(=O)c2ccc(C)c(C(F)(F)F)c2)cc1C#Cc1nn(C2CCC(O)CC2)c2ncnc(N)c12 (stereo not drawn) | FGFR1 V561M | cell-free assay | 10 µM | remaining signal | 40% |
| COc1cc2ncnc(Nc3ccc(Oc4ccccc4)c(C)c3C)c2cc1OC | FGFR1 | enzyme activity, inhibitor | 1 µM | inhibition | -2% |
| COc1cc2ncnc(Nc3ccc(F)c(Cl)c3)c2cc1OCCCN1CCOCC1 | FGFR1 | cell-free assay | 0.5 µM | remaining signal | 96.4% |
| COc1cc(/C=C/C(=O)CC(=O)/C=C/c2ccc(O)c(OC)c2)ccc1O | FGFR1 | enzyme activity, inhibitor | 1 µM | activity vs control | 102% |
| Cn1cc(Cl)c2c(Oc3c(F)cc(Nc4cc(Cl)nc(N)n4)cc3F)ccnc21 | FGFR1 | cell-free assay, competition with immobilised ligand | 0.1 µM | remaining binding | 100% |
| C[C@@H]1CCN(C(=O)CC#N)C[C@@H]1N(C)c1ncnc2[nH]ccc12 | FGFR1 | cell-free assay | 0.5 µM | remaining signal | 101% |
| Cc1c[nH]c2nccc(Oc3c(F)cc(Nc4cc(Cl)nc(N)n4)cc3F)c12 | FGFR1 | cell-free assay, competition with immobilised ligand | 0.1 µM | remaining binding | 100% |
| CCOc1cc(-c2nncn2C)ccc1Nc1ncc2cc(C)nc(NCC(C)(C)C)c2n1 | FGFR1 | enzyme activity, inhibitor, FRET | 1 µM | inhibition | < 15% |
